Measurements published in ChEMBL document CHEMBL4376838, “Discovery of Novel Celastrol Derivatives as Hsp90-Cdc37 Interaction Disruptors with Antitumor Activity” (J Med Chem, 2019).
Activity calls are given as the source filed them. No cut-off for these calls is given here.

Tests used:
[1] = target: T1, Hsp90 co-chaperone Cdc37 (Homo sapiens) (UniProt Q16543); test: Binding affinity to Cdc37 in human A549 cells assessed as inhibition of HSP90-Cdc37 interaction by measuring decrease in CDK4 protein level incubated for 12 hrs by Western blot analysis; type: cell-based
T1 sequence (whole entry): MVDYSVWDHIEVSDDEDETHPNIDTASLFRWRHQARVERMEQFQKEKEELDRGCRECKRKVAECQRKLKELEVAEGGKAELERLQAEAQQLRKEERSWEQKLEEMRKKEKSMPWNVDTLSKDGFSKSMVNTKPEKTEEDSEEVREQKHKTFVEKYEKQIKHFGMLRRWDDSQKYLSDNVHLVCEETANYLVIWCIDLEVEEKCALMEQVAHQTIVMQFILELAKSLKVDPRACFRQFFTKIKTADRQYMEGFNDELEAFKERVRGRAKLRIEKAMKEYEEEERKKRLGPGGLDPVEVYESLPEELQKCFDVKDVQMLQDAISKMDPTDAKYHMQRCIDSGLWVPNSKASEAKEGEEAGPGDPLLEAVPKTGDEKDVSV
Procedure, shortened: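 A549 cells (5×10^5 per 6 cm dish) were allowed to settle 12 h, then treated with DMSO or compound at the indicated concentrations for 12 h. Lysates were adjusted to 3 mg/ml protein by BCA and resolved on 10% SDS-PAGE, then Western blotted. β-actin or Hsp90 served as the loading control. Three separate experiments, mean ± SD.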

A549 [2] = test: Induction of cell cycle arrest in human A549 cells assessed as accumulation at G1 phase at 0.2 uM incubated for 24 hrs by PI staining based flow cytometric analysis (reference value: 60.14%); type: functional
Procedure, shortened: (§1)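 A549 cells (4×10^5 per 6 cm dish) were grown 24 h, then exposed to compound (0.2, 0.4, 0.8 μM) or DMSO for 24 h. Cells fixed in 75% ethanol at −20 °C for at least 12 h, treated with RNase A at 37 °C for 30 min, then stained with PI for 15 min in the dark. Analysed by flow cytometry, mean ± SD, n = 3.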

A549 [3] = test: Antiproliferative activity against human A549 cells assessed as inhibition of cell growth at 0.5 uM incubated for 48 hrs in presence of methyl thioglycolate by MTT assay relative to control; type: functional; settings: A549, 48 h, read-out: GI
A549 [4] = test: Induction of apoptosis in human A549 cells assessed as necrotic cells at 1.2 uM incubated for 48 hrs by Annexin V-FITC and PI staining based flow cytometric analysis (reference value: 1.0%); type: functional
Procedure, shortened: (§2)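 A549 cells (4×10^5 per 6 cm dish) cultured 24 h, then treated 48 h with compound or DMSO. Cells gently harvested, washed twice in cold PBS, resuspended in binding buffer with Annexin V and PI, stained 15 min at room temperature in the dark, analysed by flow cytometry. Mean ± SD, n = 3.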

A549 [5] = test: Induction of cell cycle arrest in human A549 cells assessed as accumulation at S phase at 0.8 uM incubated for 24 hrs by PI staining based flow cytometric analysis (reference value: 27.59%); type: functional; procedure, shortened: as §1
[6] = Binding affinity to DTT in DMSO-d6 with retention of CA moiety at 0.02 mmol incubated for 20 mins in ultrasound by 1H NMR-spectroscopic analysis
A549 [7] = test: Induction of morphological apoptosis in human A549 cells assessed as increase in cells with nuclear fragmentation at 0.3 to 1.2 uM incubated for 48 hrs by Hoechst 33342 and PI staining based fluorescence microscopic method; type: functional, cell-based
Procedure, shortened: (§3)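 A549 cells (4×10^5 per 6 cm dish) were grown 24 h, then exposed to compound at the indicated concentrations or DMSO for 48 h. After PBS washes, cells were stained with Hoechst 33342 (10 µg/ml) plus PI for 5 min at room temperature in the dark and imaged by fluorescence microscopy for nuclear morphology.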

A549 [8] = test: Induction of morphological apoptosis in human A549 cells assessed as decrease in cell density incubated for 48 hrs by Hoechst 33342 and PI staining based fluorescence microscopic method; type: functional; procedure, shortened: as §3
A549 [9] = test: Induction of cell cycle arrest in human A549 cells assessed as accumulation at S phase at 0.2 uM incubated for 24 hrs by PI staining based flow cytometric analysis (reference value: 27.59%); type: functional; procedure, shortened: as §1
[10] = target: T1, Hsp90 co-chaperone Cdc37 (Homo sapiens); test: Binding affinity to full length CDC37 (unknown origin) assessed as reduction in absorption at 440 nm reaching equilibrium within 15 mins at 100 uM by UV absorption analysis; settings: in the assay text read “within 5 mins” for “within 15 mins”
Procedure, shortened: (§4)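 Compound (100 μM) mixed with GSH (100 μM), Cdc37 (1.5 μM) or Hsp90 (1.5 μM) in PBS containing 1% DMSO, incubated at 37 °C for 0, 5, 15 and 30 min. UV spectra scanned 200-500 nm, with absorbance at 440 nm compared against the 0 min value (A/A0). Mean ± SD, n = 3.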

A549 [11] = test: Induction of apoptosis in human A549 cells assessed as early apoptotic cells at 0.3 uM incubated for 48 hrs by Annexin V-FITC and PI staining based flow cytometric analysis (reference value: 0.5%); type: functional
A549 [12] = test: Induction of cell cycle arrest in human A549 cells assessed as accumulation at G1 phase at 0.8 uM incubated for 24 hrs by PI staining based flow cytometric analysis (reference value: 60.14%); type: functional; procedure, shortened: as §1
A549 [13] = test: Induction of apoptosis in human A549 cells assessed as increase in late apoptotic cells incubated for 48 hrs by Annexin V-FITC and PI staining based flow cytometric analysis; type: functional, cell-based
A549 [14] = test: Induction of apoptosis in human A549 cells assessed as viable cells at 0.6 uM incubated for 48 hrs by Annexin V-FITC and PI staining based flow cytometric analysis (reference value: 95.5%); type: functional; settings: A549, 48 h, read-out: Activity
A549 [15] = test: Induction of apoptosis in human A549 cells assessed as viable cells at 1.2 uM incubated for 48 hrs by Annexin V-FITC and PI staining based flow cytometric analysis (reference value: 95.5%); type: functional; settings: A549, 48 h, read-out: Activity; procedure, shortened: as §2
A549 [16] = test: Induction of apoptosis in human A549 cells assessed as necrotic cells at 0.6 uM incubated for 48 hrs by Annexin V-FITC and PI staining based flow cytometric analysis (reference value: 1.0%); type: functional
A549 [17] = test: Induction of apoptosis in human A549 cells assessed as late apoptotic cells at 0.6 uM incubated for 48 hrs by Annexin V-FITC and PI staining based flow cytometric analysis (reference value: 3.0%); type: functional
[18] = target: Heat shock protein HSP 90-alpha (Homo sapiens) (UniProt P07900); test: Binding affinity to full length Hsp90alpha (unknown origin) assessed as reduction in absorption at 440 nm reaching equilibrium within 5 mins at 100 uM by UV absorption analysis; settings: in the assay text read “within 15 mins” for “within 5 mins”; procedure, shortened: as §4

inhibition [1]: Dose-dependent effect
Activity [6]: Active
Activity [10]: Active
Activity [18]: Active
SMILES: CC1=C(O)C(=O)C=C2C1=CC=C1[C@@]2(C)CC[C@@]2(C)[C@@H]3C[C@](C)(C(=O)OCCCOC(=O)/C=C(\C#N)c4ccc(F)cc4)CC[C@]3(C)CC[C@]12C
Activity (A549 [2]): 64.36%
inhibition of growth at 0.5 µM (A549 [3]): 68.3%
Activity (A549 [4]): 8.2%
Activity (A549 [5]): 23.85%
Activity (A549 [7]): Active
Activity (A549 [8]): Dose-dependent effect
Activity (A549 [9]): 26.39%
Activity (A549 [11]): 2.2%
Activity (A549 [12]): 70.49%
Activity (A549 [13]): Dose-dependent effect
viability at 0.6 µM (A549 [14]): 71.2%
viability at 1.2 µM (A549 [15]): 59.2%
Activity (A549 [16]): 6%
Activity (A549 [17]): 16.9%
